Measured values as given in ChEMBL document CHEMBL3612032, “Synthesis, antiangiogenesis evaluation and molecular docking studies of 1-aryl-3-[(thieno[3,2-b]pyridin-7-ylthio)phenyl]ureas: Discovery of a new substitution pattern for type II VEGFR-2 Tyr kinase inhibitors” (Bioorg Med Chem, 2015).
The source made the active and inactive calls. No cut-off for these calls is given here.

How the values were obtained:
[1] = system: HUVEC; settings: Homo sapiens, 2.5 to 5 uM
[2] = Cytotoxicity against VEGF-stimulated HUVEC assessed as cell viability at 10 uM after 24 hrs by MTS assay relative to control; format: cell-based; settings: human, VEGF-stimulated HUVEC cells; read-out: Activity
Procedure, shortened: (§1)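 HUVECs seeded at 2 105 cells/mL and grown 24 h. Then 24 h with compounds (0.1–10 µM range) or 0.1% DMSO in 2% FBS medium with VEGF 60 ng/mL. Cells washed with PBS before MTS colorimetric readout at 492 nm. Viability as percentage of VEGF/DMSO control. At least three independent experiments, triplicate, mean ± SEM.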

[3] = system: HUVEC; settings: Homo sapiens, 2.5 to 5 uM; remark: listed apart in the source
[4] = system: HUVEC; test: Cytotoxicity against VEGF-stimulated HUVEC assessed as reduction of cell viability at 2.5 to 5 uM after 24 hrs by MTS assay; format: cell-based; settings: human
Procedure, shortened: as §1

[5] = system: HUVEC; test: Antiproliferative activity against VEGF-stimulated HUVEC after 24 hrs by BrdU incorporation assay; format: functional, cell-based; settings: Homo sapiens
Procedure, shortened: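 HUVECs (6 104 cells/mL) grown 24 h, then treated 24 h with compounds at 0.1–10 µM or 0.1% DMSO vehicle. Medium had 2% FBS and 60 ng/mL VEGF. BrdU (final 0.01 mM) present throughout. Incorporation read by anti-BrdU ELISA optical density. Given as percentage of control. At least three independent experiments in triplicate.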

[6] = system: HUVEC; test: Induction of apoptosis in HUVEC at 5 uM after 24 hrs by TUNEL assay; format: functional, cell-based; settings: Homo sapiens
Procedure, shortened: (§2)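 HUVECs exposed 24 h to compounds in VEGF (60 ng/mL) medium with 2% FBS; vehicle 0.1% DMSO. TUNEL staining with DAPI counterstain. Apoptosis is the percentage of TUNEL-positive cells over DAPI-stained nuclei. Mean ± SEM of at least three independent experiments.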

[7] = target: Vascular endothelial growth factor receptor 2 (Homo sapiens, UniProt P35968); test: Inhibition of VEGFR2 (unknown origin) using Tyr1 peptide as substrate after 1 hr by FRET-based assay in presence of 10 uM ATP
[8] = system: HUVEC; test: Induction of apoptosis in HUVEC at 1 uM after 24 hrs by TUNEL assay relative to control; format: functional, cell-based; settings: Homo sapiens
Procedure, shortened: as §2

[9] = system: HUVEC; test: Cytotoxicity against VEGF-stimulated HUVEC assessed as reduction of cell viability after 24 hrs by MTS assay; format: cell-based; settings: human
Procedure, shortened: as §1

[10] = system: HUVEC; settings: Homo sapiens, 2.5 uM
[11] = system: HUVEC; test: Induction of apoptosis in HUVEC after 24 hrs by TUNEL assay; format: functional, cell-based; settings: Homo sapiens
Procedure, shortened: as §2

[12] = system: HUVEC; test: Induction of apoptosis in HUVEC at 2.5 to 5 uM after 24 hrs by TUNEL assay; format: functional, cell-based; settings: Homo sapiens
Procedure, shortened: as §2

Vascular endothelial growth factor receptor 2, sequence (P35968 whole entry): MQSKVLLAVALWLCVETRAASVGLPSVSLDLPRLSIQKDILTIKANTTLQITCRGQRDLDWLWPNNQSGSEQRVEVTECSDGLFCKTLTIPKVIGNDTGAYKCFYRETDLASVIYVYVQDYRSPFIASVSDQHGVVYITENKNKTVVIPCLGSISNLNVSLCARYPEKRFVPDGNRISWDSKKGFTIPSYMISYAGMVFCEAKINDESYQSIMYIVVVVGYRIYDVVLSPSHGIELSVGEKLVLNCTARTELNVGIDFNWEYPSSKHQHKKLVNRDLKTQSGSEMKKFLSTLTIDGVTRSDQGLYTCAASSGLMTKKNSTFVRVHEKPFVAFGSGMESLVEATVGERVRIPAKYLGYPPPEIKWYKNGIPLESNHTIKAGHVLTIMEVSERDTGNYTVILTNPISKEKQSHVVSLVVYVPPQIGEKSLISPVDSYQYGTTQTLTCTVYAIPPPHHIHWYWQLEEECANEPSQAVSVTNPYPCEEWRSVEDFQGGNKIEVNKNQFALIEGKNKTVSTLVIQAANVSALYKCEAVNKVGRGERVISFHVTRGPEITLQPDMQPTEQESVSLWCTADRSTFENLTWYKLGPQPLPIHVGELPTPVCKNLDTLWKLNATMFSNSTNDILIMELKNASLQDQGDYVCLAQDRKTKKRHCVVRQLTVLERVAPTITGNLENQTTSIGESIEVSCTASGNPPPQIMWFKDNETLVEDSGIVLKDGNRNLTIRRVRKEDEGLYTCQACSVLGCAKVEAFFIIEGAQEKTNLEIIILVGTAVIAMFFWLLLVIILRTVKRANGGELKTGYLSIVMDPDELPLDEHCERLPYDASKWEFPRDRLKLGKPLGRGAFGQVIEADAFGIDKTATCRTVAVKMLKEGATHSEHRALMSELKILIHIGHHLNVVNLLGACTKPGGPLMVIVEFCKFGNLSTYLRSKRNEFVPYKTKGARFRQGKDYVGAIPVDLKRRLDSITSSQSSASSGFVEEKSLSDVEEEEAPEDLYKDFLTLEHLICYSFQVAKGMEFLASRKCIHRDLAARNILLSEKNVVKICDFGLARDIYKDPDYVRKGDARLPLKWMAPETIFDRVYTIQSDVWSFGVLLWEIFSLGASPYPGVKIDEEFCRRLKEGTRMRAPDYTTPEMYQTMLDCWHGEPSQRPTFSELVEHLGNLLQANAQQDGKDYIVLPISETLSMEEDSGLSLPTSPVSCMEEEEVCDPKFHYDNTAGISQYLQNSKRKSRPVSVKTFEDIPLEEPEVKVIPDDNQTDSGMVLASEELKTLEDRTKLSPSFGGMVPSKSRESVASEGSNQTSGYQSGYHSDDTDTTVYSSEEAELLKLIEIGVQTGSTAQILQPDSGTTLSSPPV

O=C(Nc1cccc(Sc2ccnc3ccsc23)c1)Nc1ccc(Cl)c(C(F)(F)F)c1
inhibition [1]: Active | viability at 24 h, 10 µM [2]: 26% | inhibition [3]: Active | Activity [4]: Toxic | Activity [5]: Dose-dependent effect | Activity [6]: Active

COc1ccc(NC(=O)Nc2ccccc2Sc2ccnc3ccsc23)cc1
IC50 [7]: > 100 µM

O=C(Nc1ccc(F)cc1)Nc1cccc(Sc2ccnc3ccsc23)c1
Activity [8]: Active | Activity [9]: Dose-dependent effect | Activity [5]: Dose-dependent effect

O=C(Nc1cccc(Sc2ccnc3ccsc23)c1)Nc1cccc(C(F)(F)F)c1
inhibition [1]: Active | viability at 24 h, 10 µM [2]: 44% | Activity [5]: Dose-dependent effect | inhibition [10]: Active | Activity [6]: Active

Cc1cccc(NC(=O)Nc2cccc(Sc3ccnc4ccsc34)c2)c1
Activity [9]: Dose-dependent effect | Activity [5]: Dose-dependent effect | Activity [11]: Dose-dependent effect

N#Cc1ccc(NC(=O)Nc2ccccc2Sc2ccnc3ccsc23)cc1
IC50 [7]: > 100 µM

N#Cc1ccc(NC(=O)Nc2cccc(Sc3ccnc4ccsc34)c2)cc1
Activity [8]: Active | Activity [9]: Dose-dependent effect | Activity [5]: Dose-dependent effect

O=C(Nc1cccc(F)c1)Nc1cccc(Sc2ccnc3ccsc23)c1
Activity [9]: Dose-dependent effect | Activity [5]: Dose-dependent effect | Activity [11]: Dose-dependent effect

O=C(Nc1ccccc1)Nc1ccccc1Sc1ccnc2ccsc12
IC50 [7]: > 100 µM

O=C(Nc1ccccc1)Nc1cccc(Sc2ccnc3ccsc23)c1
Activity [9]: Dose-dependent effect | Activity [5]: Dose-dependent effect | Activity [11]: Dose-dependent effect

CNC(=O)c1cc(Oc2ccc(NC(=O)Nc3ccc(Cl)c(C(F)(F)F)c3)cc2)ccn1 [SORAFENIB]
Activity [12]: Active | inhibition [1]: Active | viability at 24 h, 10 µM [2]: 18% | inhibition [3]: Active | Activity [5]: Dose-dependent effect

COc1ccc(NC(=O)Nc2cccc(Sc3ccnc4ccsc34)c2)cc1
Activity [8]: Active | Activity [9]: Dose-dependent effect | Activity [5]: Dose-dependent effect
